Assay results from ChEMBL document CHEMBL1671769, “Tissue penetration and pharmacokinetics of tigecycline in diabetic patients with chronic wound infections described by using in vivo microdialysis” (Antimicrob Agents Chemother, 2010).
In brackets after ≈: the same amount, converted by molar mass.

What was measured:
[1] = Cmax in plasma of diabetic patient with chronic wound infection at […], iv loading dose followed by […], iv BID for 2 to 3 doses by microdialysis; assay type: ADME, organism-based; design: route intravenous; settings: human
In short: (§1)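 Eight adult diabetic patients; IV 100 mg loading dose over 1 h via peripheral vein, then 50 mg over 1 h every 12 h for 2–3 further doses. Heparinized venous blood from contralateral arm at 0–12 h over a steady-state interval; plasma stored −80°C; HPLC (linear 0.05–5 μg/ml). Noncompartmental analysis: Cmax by inspection, log-linear trapezoidal AUC0-24, t1/2 = 0.693/λz (≥3 terminal points), […].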

[2] = Tmax in plasma of diabetic patient with chronic wound infection at […], iv loading dose followed by […], iv BID for 2 to 3 doses by microdialysis; assay type: ADME, organism-based; settings: human; in short: as §1
[3] = system: Plasma; experiment: AUC (0 to 24 hrs) in plasma of diabetic patient with chronic wound infection at […], iv loading dose followed by […], iv BID for 2 to 3 doses by microdialysis; assay type: ADME, organism-based; design: time < 24 hr, route intravenous; settings: human, in vivo; in short: as §1
[4] = Terminal half life in plasma of diabetic patient with chronic wound infection at […], iv loading dose followed by […], iv BID for 2 to 3 doses by microdialysis; assay type: ADME, organism-based; settings: human; in short: as §1
[5] = system: Plasma; experiment: Clearance at steady state in plasma of diabetic patient with chronic wound infection at […], iv loading dose followed by […], iv BID for 2 to 3 doses by microdialysis; assay type: ADME, organism-based; settings: human, in vivo; in short: as §1
[6] = Volume of distribution at steady state in plasma of diabetic patient with chronic wound infection at […], iv loading dose followed by […], iv BID for 2 to 3 doses by microdialysis; assay type: ADME, organism-based; settings: human, read-out: Vdss; in short: as §1
[7] = system: Plasma; experiment: fCmax in plasma of diabetic patient with chronic wound infection at […], iv loading dose followed by […], iv BID for 2 to 3 doses by microdialysis; assay type: ADME, organism-based; settings: human, in vivo
In short: (§2)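 Steady-state plasma after IV 100 mg loading then 50 mg every 12 h (1-h infusions) in diabetic patients. Total HPLC plasma levels converted to free using a polynomial fitted to ultrafiltration-derived percent unbound versus plasma concentration (y = y0 + a/x + b/x² + c/x³). Free-drug profiles analysed noncompartmentally; Cmax by visual inspection.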

[8] = fTmax in plasma of diabetic patient with chronic wound infection at […], iv loading dose followed by […], iv BID for 2 to 3 doses by microdialysis; assay type: ADME, organism-based; settings: human; in short: as §2
[9] = Cmax in wound interstitial fluid of diabetic patient with chronic wound infection at […], iv loading dose followed by […], iv BID for […] by microdialysis; assay type: ADME, organism-based; design: route intravenous; settings: human
In short: (§3)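 Subcutaneous microdialysis probes (30 mm membrane, 20 kDa cutoff) placed before dosing, one within 10 cm of wound margin and one in uninfected thigh of the same limb. Patients given IV 100 mg load then 50 mg q12h.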

[10] = Tmax in wound interstitial fluid of diabetic patient with chronic wound infection at […], iv loading dose followed by […], iv BID for […] by microdialysis; assay type: ADME, organism-based; settings: human; in short: as §3
[11] = AUC (0 to 24 hrs) in wound interstitial fluid of diabetic patient with chronic wound infection at […], iv loading dose followed by […], iv BID for […] by microdialysis; assay type: ADME, organism-based; design: time < 24 hr, route intravenous; settings: human; in short: as §3
[12] = Terminal half life in wound interstitial fluid of diabetic patient with chronic wound infection at […], iv loading dose followed by […], iv BID for […] by microdialysis; assay type: ADME, organism-based; settings: human; in short: as §3
[13] = Cmax in thigh interstitial fluid of diabetic patient with chronic wound infection at […], iv loading dose followed by […], iv BID for […] by microdialysis; assay type: ADME, organism-based; design: route intravenous; settings: human; in short: as §3
[14] = Tmax in thigh interstitial fluid of diabetic patient with chronic wound infection at […], iv loading dose followed by […], iv BID for […] by microdialysis; assay type: ADME, organism-based; settings: human; in short: as §3
[15] = AUC (0 to 24 hrs) in thigh interstitial fluid of diabetic patient with chronic wound infection at […], iv loading dose followed by […], iv BID for […] by microdialysis; assay type: ADME, organism-based; design: time < 24 hr, route intravenous; settings: human; in short: as §3
[16] = Terminal half life in thigh interstitial fluid of diabetic patient with chronic wound infection at […], iv loading dose followed by […], iv BID for […] by microdialysis; assay type: ADME, organism-based; settings: human; in short: as §3
[17] = Drug penetration in wound interstitial fluid of diabetic patient with chronic wound infection at […], iv loading dose followed by […], iv BID for […] by microdialysis; assay type: ADME, organism-based; settings: human, in vivo
In short: (§4)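 Tissue penetration is interstitial AUC0-24 (wound or thigh, microdialysis, recovery-corrected) divided by free plasma AUC0-24 × 100. Free plasma values come from the protein-binding polynomial applied to total concentrations. Sampling over a 12-h steady-state interval after IV 100 mg load then 50 mg q12h. Sites were compared by t test or Mann-Whitney.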

[18] = Drug penetration in thigh interstitial fluid of diabetic patient with chronic wound infection at […], iv BID for […] by microdialysis; assay type: ADME, organism-based; settings: human, in vivo; in short: as §4
[19] = Drug recovery in wound interstitial fluid of diabetic patient with chronic wound infection at […], iv loading dose followed by […], iv BID for 2 to 3 doses by microdialysis; assay type: ADME, organism-based; settings: human, in vivo
In short: (§5)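 In vivo recovery by retrodialysis for each catheter after the final sampling. Perfusate was lactated Ringer's containing 500 μg/ml drug, perfused for 1 h at 2 μl/min. Recovery = 100 − (100 × Cdialysate/Cperfusate), measured by HPLC.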

[20] = Drug recovery in thigh interstitial fluid of diabetic patient with chronic wound infection at […], iv loading dose followed by […], iv BID for 2 to 3 doses by microdialysis; assay type: ADME, organism-based; settings: human, in vivo; in short: as §5
[21] = fAUC (0 to 24 hrs) to MIC for Staphylococcus aureus infected in thigh of ICR mouse; assay type: functional, Thigh muscle
[22] = Ratio of AUC (0 to 24 hrs) in patient with complicated skin and skin structure infections to MIC for Staphylococcus aureus; assay type: functional
[23] = system: Staphylococcus aureus; experiment: Antimicrobial activity against methicillin-resistant Staphylococcus aureus by CLSI method; assay type: functional
[24] = Ratio of AUC (0 to 24 hrs) in plasma diabetic patient with chronic wound infection to MIC for methicillin-resistant Staphylococcus aureus; assay type: functional
In short: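 Eight adult diabetic patients; tigecycline 100 mg IV over 1 h, then 50 mg over 1 h every 12 h for 2–3 more doses. Venous plasma was sampled over the 12-h steady-state interval and total drug measured by HPLC.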

[25] = Ratio of fAUC (0 to 24 hrs) in plasma of diabetic patient with chronic wound infection to MIC for methicillin-resistant Staphylococcus aureus; assay type: functional
In short: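 Same patients and IV regimen (100 mg load, then 50 mg q12h). Total plasma levels measured by HPLC over the 12-h steady-state interval were converted to free drug using a polynomial fit of ultrafiltration protein binding, measured in triplicate at 1, 6 and 12 h.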

[26] = Ratio of AUC (0 to 24 hrs) in thigh interstitial fluid of diabetic patient with chronic wound infection to MIC for methicillin-resistant Staphylococcus aureus; assay type: functional, Thigh muscle
[27] = Drug penetration in blister fluid of healthy human at […], iv loading dose followed by […], iv BID for 2 to 3 doses by microdialysis; assay type: ADME, organism-based; settings: in vivo

**Q.** For `CN(C)c1cc(NC(=O)CNC(C)(C)C)c(O)c2c1C[C@H]1C[C@H]3[C@H](N(C)C)C(O)=C(C(N)=O)C(=O)[C@@]3(O)C(O)=C1C2=O` [TIGECYCLINE], which Cmax [1] is on record?
**A.** 420 ng/mL

**Q.** And the Tmax [2]?
**A.** 1.13 h

**Q.** And the AUC [3]?
**A.** 3990 ng·h/mL

**Q.** And the half-life [4]?
**A.** 9.73 h

**Q.** What about the CLss [5] of the same molecule?
**A.** 4.67 mL/min/kg

**Q.** And the Vd [6]?
**A.** 3.95 L/kg

**Q.** And the Cmax_unbound [7]?
**A.** 160 ng/mL

**Q.** What about the Tmax [8] of the same molecule?
**A.** 1.13 h

**Q.** And the Cmax [9]?
**A.** 160 ng/mL

**Q.** What about the Tmax [10] of the same molecule?
**A.** 4.38 h

**Q.** What about the AUC at 24 h [11] of the same molecule?
**A.** 2600 ng·h/mL

**Q.** What about the half-life [12] of the same molecule?
**A.** 24.9 h

**Q.** What about the Cmax [13] of the same molecule?
**A.** 180 ng/mL

**Q.** And the Tmax [14]?
**A.** 3.38 h

**Q.** What about the AUC at 24 h [15] of the same molecule?
**A.** 2520 ng·h/mL

**Q.** What about the half-life [16] of the same molecule?
**A.** 16 h

**Q.** What about the Drug uptake [17] of the same molecule?
**A.** 100%

**Q.** What about the Drug uptake [18] of the same molecule?
**A.** 98.94%

**Q.** And the Activity [19]?
**A.** 57.03%

**Q.** What about the Activity [20] of the same molecule?
**A.** 53.48%

**Q.** What about the fAUC/MIC [21] of the same molecule?
**A.** 5.7

**Q.** What about the RatioAUC/MIC [22] of the same molecule?
**A.** 17.9

**Q.** What about the MIC90 [23] of the same molecule?
**A.** 0.12 µg/mL (≈ 0.205 µM)

**Q.** What about the RatioAUC/MIC [24] of the same molecule?
**A.** 33.25

**Q.** What about the RatioAUC/MIC [25] of the same molecule?
**A.** 22.1

**Q.** And the RatioAUC/MIC [26]?
**A.** 21

**Q.** What about the Drug uptake [27] of the same molecule?
**A.** 74%
